Measurements from ChEMBL document CHEMBL4616611, “Synthesis and biological evaluation of FICZ analogues as agonists of aryl hydrocarbon receptor” (Bioorg Med Chem Lett, 2020).
Activity calls are given as the source filed them. The calls are words filed in the database; no cut-off is given here.

How the values were obtained:
[1] = target: T1, CYP1A1 (Homo sapiens, UniProt P35869); assay: Agonist activity at AhR in human HepG2 cells assessed as induction of CYP1A1 activity at 0.13 nM using 7-ethoxyresorufin as substrate after 24 hrs by ethoxyresorufin-O-deethylase assay relative to DMSO; assay type: cell-based; conditions: probe 7-ethoxyresorufin, read-out: FC
T1 sequence (P35869 whole entry): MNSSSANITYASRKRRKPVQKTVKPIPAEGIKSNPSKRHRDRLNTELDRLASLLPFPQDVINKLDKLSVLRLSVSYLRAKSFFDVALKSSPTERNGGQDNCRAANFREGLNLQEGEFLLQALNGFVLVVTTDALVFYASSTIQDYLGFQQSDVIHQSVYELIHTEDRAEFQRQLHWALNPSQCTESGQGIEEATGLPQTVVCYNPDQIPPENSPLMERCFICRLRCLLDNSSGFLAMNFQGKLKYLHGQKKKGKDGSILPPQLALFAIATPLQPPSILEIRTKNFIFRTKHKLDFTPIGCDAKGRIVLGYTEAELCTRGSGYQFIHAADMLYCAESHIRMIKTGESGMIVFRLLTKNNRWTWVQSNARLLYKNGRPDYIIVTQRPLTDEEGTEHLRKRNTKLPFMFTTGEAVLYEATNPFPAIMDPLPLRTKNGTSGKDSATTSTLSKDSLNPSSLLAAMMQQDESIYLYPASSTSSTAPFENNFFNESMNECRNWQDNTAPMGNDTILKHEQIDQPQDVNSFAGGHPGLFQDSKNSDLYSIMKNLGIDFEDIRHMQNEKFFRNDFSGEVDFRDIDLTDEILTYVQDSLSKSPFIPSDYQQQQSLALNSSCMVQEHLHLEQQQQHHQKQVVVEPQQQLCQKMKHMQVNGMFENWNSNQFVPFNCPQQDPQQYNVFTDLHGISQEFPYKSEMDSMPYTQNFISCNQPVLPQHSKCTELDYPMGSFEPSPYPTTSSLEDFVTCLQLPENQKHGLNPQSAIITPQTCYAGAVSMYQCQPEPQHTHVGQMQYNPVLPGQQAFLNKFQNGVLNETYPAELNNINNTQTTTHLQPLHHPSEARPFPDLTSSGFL
Procedure, shortened: (§1)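 EROD read-out of CYP1A1 activity in HepG cells treated for 24 h with compound or vehicle (DMSO) at 0.13 nM, 3.2 nM and 80 nM. Activity is reported as fold induction over the DMSO-treated cells.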

[2] = target: T1, CYP1A1; assay: Agonist activity at AhR in human HepG2 cells assessed as induction of CYP1A1 activity at 3.2 nM using 7-ethoxyresorufin as substrate after 24 hrs by ethoxyresorufin-O-deethylase assay relative to DMSO; assay type: cell-based; conditions: probe 7-ethoxyresorufin, read-out: FC; procedure, shortened: as §1
[3] = target: T1, CYP1A1; assay: Agonist activity at AhR in human HepG2 cells assessed as induction of CYP1A1 activity at 80 nM using 7-ethoxyresorufin as substrate after 24 hrs by ethoxyresorufin-O-deethylase assay relative to DMSO; assay type: cell-based; conditions: probe 7-ethoxyresorufin, read-out: FC; procedure, shortened: as §1
[4] = target: T1, CYP1A1; assay: Agonist activity at AhR in human HepG2 cells assessed as induction of CYP1A1 activity at 0.13 nM using 7-ethoxyresorufin as substrate after 24 hrs by ethoxyresorufin-O-deethylase assay relative to 3-phenylbenzo[f]chromen-1-one; assay type: cell-based; conditions: probe 7-ethoxyresorufin, read-out: FC
[5] = target: T1, CYP1A1; assay: Agonist activity at AhR in human HepG2 cells assessed as induction of CYP1A1 activity at 3.2 nM using 7-ethoxyresorufin as substrate after 24 hrs by ethoxyresorufin-O-deethylase assay relative to 3-phenylbenzo[f]chromen-1-one; assay type: cell-based; conditions: probe 7-ethoxyresorufin, read-out: FC
[6] = target: T2, Aryl hydrocarbon receptor (Homo sapiens, UniProt P35869); assay: Agonist activity at AhR in human HepG2 cells assessed as induction of CYP1A1 expression after 24 hrs by ethoxyresorufin-O-deethylase assay; assay type: cell-based; conditions: for Activity: human, hepg2, 24 h
T2 sequence (P35869 whole entry): T1 sequence (P35869 whole entry)
Procedure, shortened: (§2)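 Full dose-response in the EROD assay. HepG2 cells were treated for 24 h across a concentration series, with FICZ as the reference agonist. CYP1A1 induction was read out and EC50 values were derived from the curves.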

[7] = target: T2, Aryl hydrocarbon receptor; assay: Agonist activity at AhR in human HepG2 cells assessed as increase in CYP1A1 protein expression at 300 nM after 24 hrs by Western blot analysis; assay type: cell-based; conditions: hepg2, 24 h, 0.3 µM
Procedure, shortened: (§3)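 HepG2 cells were exposed to a dose series for 24 h. CYP1A1 protein levels were then assessed by Western blotting.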

[8] = target: T2, Aryl hydrocarbon receptor; assay: Potency index, ratio of FICZ EC50 to test compound EC50 for agonist activity at AhR in human HepG2 cells assessed as increase in CYP1A1 expression after 24 hrs by ethoxyresorufin-O-deethylase assay; assay type: cell-based; conditions: hepg2, 24 h
[9] = target: T2, Aryl hydrocarbon receptor; assay: Agonist activity at AhR in human HepG2 cells assessed as induction of CYP1A1 expression at <30 pM after 24 hrs by ethoxyresorufin-O-deethylase assay; assay type: cell-based; conditions: hepg2, 24 h; procedure, shortened: as §2
[10] = test system: HepG2; assay: Effect on AhR mRNA expression in human HepG2 cells assessed as 100 nM after 6 hrs by q-RT-PCR analysis; assay type: functional, cell-based
Procedure, shortened: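 HepG2 cells were treated at 100 nM for 6 h. AhR and CYP1A1 mRNA levels were then quantified by qRT-PCR, normalized to GAPDH.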

[11] = target: T2, Aryl hydrocarbon receptor; assay: Agonist activity at AhR in human HepG2 cells assessed as increase in CYP1A1 protein expression at 3 to 10 nM after 24 hrs by Western blot analysis; assay type: cell-based; conditions: hepg2, 24 h; procedure, shortened: as §3
[12] = target: T2, Aryl hydrocarbon receptor; assay: Agonist activity at AhR in human HepG2 cells assessed as increase in CYP1A1 protein expression after 24 hrs by Western blot analysis; assay type: cell-based; conditions: hepg2, 24 h; procedure, shortened: as §3

Compound	fold induction at 24 h, 0.00013 µM [1]	fold induction at 24 h, 0.0032 µM [2]	fold induction at 24 h, 0.08 µM [3]	also measured
CCCn1c2ccccc2c2c(C=O)c3c(cc21)c1ccccc1n3C	1.3	1.9	8.9	–
O=Cc1c2[nH]c3ccccc3c2cc2[nH]c3ccccc3c12	–	–	–	Activity [6]: Dose-dependent effect
Cn1c2ccccc2c2c(C=O)c3c(cc21)c1ccccc1n3C	1.6	3.4	39.4	–
O=c1cc(-c2ccccc2)oc2ccc3ccccc3c12 [BETA-NAPHTHOFLAVONE]	0.8	1.1	11.2	Activity [7]: Active
Cn1c2ccccc2c2cc3c(c(C=O)c21)c1ccccc1n3Cc1ccccc1	1	4.2	27.5	–
CCn1c2ccccc2c2c(C=O)c3c(cc21)c1ccccc1n3C	1.4	4.5	25.1	–

The next lines start with results.

fold induction at 24 h, 0.00013 µM [1]	fold induction at 24 h, 0.0032 µM [2]	fold induction at 24 h, 0.08 µM [3]	Compound	also measured
1.4	3.5	31.8	CCn1c2ccccc2c2cc3[nH]c4ccccc4c3c(CO)c21	–
5.3	26.7	62.6	Cn1c2ccccc2c2cc3[nH]c4ccccc4c3c(CO)c21	–
3.8	13.4	59.2	OCc1c2[nH]c3ccccc3c2cc2[nH]c3ccccc3c12	fold induction at 24 h, 0.00013 µM [4]: 5; fold induction at 24 h, 0.0032 µM [5]: 12
0.4	0.7	3.6	OCc1c2c(cc3c4ccccc4n(Cc4ccccc4)c13)[nH]c1ccccc12	–
0.3	0.5	2.6	OCc1c2c(cc3c4ccccc4n(CC4CC4)c13)[nH]c1ccccc12	–
0.4	0.5	3.4	CCCn1c2ccccc2c2cc3[nH]c4ccccc4c3c(CO)c21	–
27.3	88.9	82.4	Cn1c2ccccc2c2cc3[nH]c4ccccc4c3c(C=O)c21	EC50 [6]: 0.26 nM; Activity [6]: Dose-dependent effect; Ratio EC50 [8]: 8; Activity [9]: Active; Activity [10]: inactive; Activity [11]: Active; Activity [12]: Dose-dependent effect
